Tn6 DDE FP: inhibitors of Tn6 peptide binding to fibrin DD(E), primary screen, biochemical, fluorescence polarization, human fibrin, Tn6 probe; Fibrinogen beta chain (Homo sapiens), P02675; Fibrin DD(E) TRITC-Tn6 fluorescence polarization displacement; inhibition, % at 8.3 µM; 370,000 tested, 0.21% active;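 active = inhibition above a per-campaign cutoff: mean of compounds within control limits plus 3 SD, cut at about 15% in these data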;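 also: 0% = median of all compound wells on the plate and 100% = blocking peptide control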
Target sequence (P02675 whole entry, looked up): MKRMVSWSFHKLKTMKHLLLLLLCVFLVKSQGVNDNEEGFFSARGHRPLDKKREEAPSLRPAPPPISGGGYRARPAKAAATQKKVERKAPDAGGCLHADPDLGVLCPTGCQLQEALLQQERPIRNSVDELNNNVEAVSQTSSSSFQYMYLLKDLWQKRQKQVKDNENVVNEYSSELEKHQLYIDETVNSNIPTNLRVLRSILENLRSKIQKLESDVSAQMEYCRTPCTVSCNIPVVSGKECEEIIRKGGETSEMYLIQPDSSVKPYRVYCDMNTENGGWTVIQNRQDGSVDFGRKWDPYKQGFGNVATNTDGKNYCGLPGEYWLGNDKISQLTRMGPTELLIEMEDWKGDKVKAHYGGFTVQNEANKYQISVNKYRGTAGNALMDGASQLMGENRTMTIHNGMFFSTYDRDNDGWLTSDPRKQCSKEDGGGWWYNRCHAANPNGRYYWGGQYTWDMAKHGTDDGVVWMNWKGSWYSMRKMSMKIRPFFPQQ
DNA FID counter: compounds displacing fluorescent DNA intercalator, primary screen, artefact control for HCV NS3 helicase inhibitor project, biochemical, FID fluorescence; DNA fluorescent intercalator displacement; inhibition, % at 7.9 µM; 290,000 tested, 0.17% active; in the data active = inhibition above about 37%;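 also: 0% = vehicle and 100% = reference compound; higher means more ethidium bromide displaced from hairpin DNA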
PLCg1 inh: PLC-gamma1 enzyme inhibitors, primary screen, biochemical, fluorescence, purified enzyme; 1-phosphatidylinositol 4,5-bisphosphate phosphodiesterase gamma-1 (Homo sapiens), P19174; fluorogenic substrate; inhibition, % at 12.2 µM; 370,000 tested, 0.84% active; AID 720700, 2013
DDE Tn7 FP inh: inhibitors of Tn7 peptide binding to fibrin DD(E), primary screen, biochemical, fluorescence polarization, human fibrin, Tn7 probe. AID 720508, 2013. inhibition, % at 8.3 µM. 370,000 tested, 0.13% active. FP displacement of FITC-Tn7 peptide from fibrin DD(E); 0% = median of compound wells per plate;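 active = inhibition above the mean of compounds falling within the control limits plus 3 SD of them, cut at about 14% in these data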;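 also: 0% = plate median of compound wells and 100% = 10 µM Aha-Tn7 peptide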
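Also added: labelled Tn7 tracer, 0.1 µM; Assay system: human fibrin DD(E) protein; Amount: 2 µM fibrin DD(E); Schedule: 10 min compound pre-incubation, 3 h probe incubation at room temperature; Repeats: one replicate per compound; Read-out basis: percent inhibition; Measured by: fluorescence polarization of the labelled Tn7 tracer.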
PLCb3 inh: human PLC-beta3 inhibitors, primary screen, biochemical, fluorescence. 1-phosphatidylinositol 4,5-bisphosphate phosphodiesterase beta-3 (Homo sapiens), Q01970. 370,000 tested, 0.18% active. Purified PLC-beta3, fluorogenic substrate. inhibition, % at 12.2 µM. AID 720704, 2013; in the data active = inhibition above about 11%;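 also: 0% = median of compound wells on plate and 100% = full blocker control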
PLCgamma1 ctr: PLC-gamma1 enzyme inhibitors, counter-screen for PLC-beta3 inhibitor project, biochemical, fluorescence; 3,300 tested, 3.1% active; purified PLC-gamma1, fluorogenic substrate; shares compounds with PLCg1 inh; inhibition, % at 12.3 µM
PLCb3 confirm: PLC-beta3 inhibitor confirmation, biochemical, fluorescence, purified enzyme; AID 743261, 2014; shares compounds with PLCg1 inh; 3,300 tested, 1% active; inhibition, % at 12.3 µM; fluorogenic substrate fluorescence; in the data active = inhibition above about 11%
Starred values were filed as active, the others as inactive; nt = no result shown. Most compounds without a hit are left out; they make up all but 1.4% or so of the library. Rule as the data show it, unless noted: active = inhibition above about 9.5%; inactive = the rest.

SMILES	Tn6 DDE FP	DNA FID counter	PLCg1 inh	DDE Tn7 FP inh	PLCb3 inh	PLCgamma1 ctr	PLCb3 confirm
O=[N+]([O-])c1ccc(NCc2ccncc2)cc1	2	0	13*	-1	1	-6	-5
CC(C)(C)c1ccc(/C=N/NC(=O)C[n+]2ccccc2)cc1	-6	2	9.9*	-4	2	-8	-2
CCCCn1c(N)c(N(CC)C(=O)c2ccccc2F)c(=O)[nH]c1=O	6	-2	12*	-5	6	-3	1
COc1ccccc1-n1cnc(N)c1C(C)=O	6	3	5	-7	7	nt	nt
COC(=O)c1cc(Br)c(=O)n(CCN2CCCCC2)c1	-3	-3	2	-4	0	nt	nt
O=C(CSc1nccn1Cc1ccco1)Nc1cccc(F)c1	-4	-8	10.0*	9	-4	-4	-1
Cc1ccccc1C(=O)N1CCN(c2ccc(NC(=O)c3ccco3)cc2Cl)CC1	7	-36	-1	2	-4	nt	nt
Cc1ccc(Oc2ccc(C(=O)NC3CCSC3=O)cn2)cc1 (configuration not stated)	3	-4	3	5	3	nt	nt
O=C(CN1CCC(NC(=O)Nc2ccc3c(c2)OCO3)CC1)Nc1ccc2c(c1)OCCO2	4	nt	0	-3	2	nt	nt
Cn1c(SCC(=O)NCC2CCCO2)nnc1-c1ccc(S(=O)(=O)N2CCCC2)cc1 (configuration not stated)	0	-15	9.8*	-1	-1	-8	-4
O=C1OCC(Cn2c3ccccc3c3ccccc32)O1 (configuration not stated)	4	0	11*	-2	2	-8	-6
Cc1cc(C)c(OCCN2CCCC2)c(Cl)c1	3	0	0	3	-3	nt	nt
O=C(Nc1ccccc1)c1cccc(NC(=O)c2ccco2)c1	-2	nt	0	6	3	nt	nt
Cc1ccc2[nH]c(O)c(N=Nc3ccccc3C)c2c1	3	1	-6	-3	-17	nt	nt
COc1ccc(-n2nc(C(=O)Nc3ccc(OC)c(OC)c3)c3c4ccccc4n(C)c3c2=O)cc1	5	-2	0	-2	-1	nt	nt
CCN(CC)C(=O)C1CCCN(Cc2ccc(N(C)C)cc2)C1 (configuration not stated)	-1	nt	10*	-1	-2	-2	0
O=c1c2ccccc2sn1-c1ccc(Cl)cc1Cl	6	nt	0	0	16*	-6	2
CN1CC(=O)N(CC(=O)Nc2ccc(N(C)C)cc2)c2ccccc2C1=O	2	0	13*	2	5	0	-4
CN(C)c1nc(Oc2ccc(=O)n(-c3ccccc3)n2)nc(N2CCOCC2)n1	-3	-22	13*	-2	-2	-6	0
COC(=O)[C@]12C[C@H](CC(=O)NCc3ccc(C)o3)C(=O)N(Cc3ccccc3)C1=C[C@H](C1CCCC1)O[C@@H]2C	0	nt	7	0	12*	-8	-4
NC(=O)c1cccc(NC(=O)CCCCC(=O)Nc2cccc(C(N)=O)c2)c1	2	-2	-1	-3	-3	nt	nt
CC1=NN(c2ccc(C)cc2C)C(=O)C1C(c1ccccc1O)C1C(=O)N(c2ccc(C)cc2C)N=C1C (configuration not stated)	-1	-20	13*	-6	6	-7	-4
O=C(Nc1ccc(Cl)c(Cl)c1)N1CC=CCC1	0	-7	-1	-8	1	nt	nt
O=C(O)C(c1ccccc1)C1(O)CCCC1 (configuration not stated)	4	5	5	-4	3	nt	nt
COC(=O)[C@]12C[C@H](CC(=O)NCCCCc3ccccc3)C(=O)N(Cc3cccc4ccccc34)C1=C[C@H](C(C)C)O[C@@H]2C1CC1	-4	nt	13*	-2	2	-1	-6
SMILES	Tn6 DDE FP	DNA FID counter	PLCg1 inh	DDE Tn7 FP inh	PLCb3 inh	PLCgamma1 ctr	PLCb3 confirm
CCC(CC)c1nn2c(N)c(/C=C3\C=Nc4ccccc43)c(=O)nc2s1	1	-1	10*	5	4	-48	-46
CCCn1c(N)c(N(CCOC)C(=O)c2ccccc2F)c(=O)[nH]c1=O	0	-4	3	-2	0	nt	nt
Cc1sc2ncn(CC(=O)NCCN3CCOCC3)c(=O)c2c1S(=O)(=O)N1CCC(C)CC1	5	-1	11*	0	3	-8	-5
Cc1ccccc1C(=O)Nc1nnc(-c2ccc(F)cc2)o1	-4	-7	2	-2	-1	nt	nt
CC1CCN(C(=O)Cn2c(=O)n(CCCC(=O)NCc3ccco3)c(=O)c3sccc32)CC1	-2	-25	13*	-3	-2	-7	-2
CC(C)(C)c1cc(C(=O)NNC(=O)Nc2cccc(Cl)c2)n(Cc2ccccc2)n1	3	-9	5	5	4	nt	nt
COc1ccc(NC(=O)C2CCCN(S(C)(=O)=O)C2)cc1OC (configuration not stated)	-10	-4	10*	-5	-1	-5	-4
S=C(NCCN1CCCCC1)Nc1ccc(Br)cc1	3	21	6	-2	1	nt	nt
CCn1c(SCC(=O)Nc2cc(C)on2)nnc1-c1cccnc1	nt	-3	nt	nt	nt	nt	nt
CC(=O)c1c(C)nn(C(=O)N2CCOCC2)c1C	2	nt	8	-5	15*	-7	-4
O=C(O)c1cccc(NC(=O)c2cc(NC(=O)c3ccccc3)cc(NC(=O)c3ccccc3)c2)c1	-4	-23	1	5	-9	nt	nt
CCOC(=O)/C(C#N)=C/c1c(OCC)n(CC)c2ccccc12	-6	-13	10*	1	-8	-10	-9
COc1cccc(NC(=O)Nc2ccc(Cc3ccncc3)cc2)c1	-9	-10	4	10	2	nt	nt
OC(COc1ccc(OCc2ccccc2)cc1)CN1CCOCC1 (configuration not stated)	-4	-3	9.7*	-5	9	-3	2
CC(C)c1nn2c(N)c(/C=C3\C=Nc4ccccc43)c(=O)nc2s1	-3	-19	-9	-2	-14	nt	nt
NC(=O)c1cnn(-c2cccc(Cl)c2)c1N	5	-5	2	2	-6	nt	nt
CCN(Cc1ccccc1)C(=O)c1cccs1	5	nt	3	-7	-2	nt	nt
